Calls of active or inactive are those of the source. The calls are words filed in the database; no cut-off is given here.
Columns and labels:
HT-29 [1] = assay: Antiproliferative activity against human HT-29 cells after 2 days by MTT assay; format: functional, cell-based; conditions: HT-29, 48 h
MCF7 = assay: Antiproliferative activity against human MCF7 cells after 2 days by MTT assay; format: functional, cell-based; conditions: MCF7, 48 h
A549 [2] = assay: Antiproliferative activity against human A549 cells after 2 days by MTT assay; format: functional, cell-based; conditions: A549, 48 h
HEK293 = assay: Antiproliferative activity against HEK293 cells after 2 days by MTT assay; format: ADME, cell-based; conditions: Homo sapiens, HEK293, 48 h
HT-29 [3] = assay: Downregulation of c-Myc gene expression in human HT-29 cells assessed as c-Myc mRNA level at 10 nM after 48 hrs by RT-PCR method (reference value: 100%); format: functional
Procedure, shortened: (§1)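 HT-29 cells were taken at 70–80% confluence and seeded at 1.5 x 10^5 per well. After 24 h they were exposed to compound for 48 h. Total RNA was isolated and TaqMan RT-qPCR run for VEGF-A, c-MYC and hTERT, normalized to β-actin. Expression is given as percent of DMSO control, with at least three measurements and one-sample t-tests.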

HT-29 [4] = assay: Downregulation of hTERT gene expression in human HT-29 cells assessed as hTERT mRNA level at 10 nM after 48 hrs by RT-PCR method (reference value: 100%); format: functional; procedure, shortened: as §1
HT-29 [5] = assay: Downregulation of VEGF gene expression in human HT-29 cells assessed as VEGF mRNA level at 10 nM after 48 hrs by RT-PCR method (reference value: 100%); format: functional; procedure, shortened: as §1
HT-29 [6] = assay: Inhibition of VEGF protein secretion in human HT-29 cells assessed as VEGF protein level at 10 nM after 48 hrs by ELISA (reference value: 100%); format: functional; set-up: scale not given: the % may be the effect or the level left
A549 [7] = assay: Cell cycle arrest in human A549 cells assessed as accumulation at sub-G0 phase at 50 nM after 24 hrs by propidium iodide staining based flow cytometry (reference value: 2 +/- 1%); format: functional
Procedure, shortened: (§2)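 A549 cells maintained in DMEM (1 g/L glucose, 2 mM glutamine, penicillin/streptomycin/amphotericin B, 10% FBS) and treated for 24 h. Cells were then fixed, RNase-treated and stained with propidium iodide. DNA content was measured by flow cytometry to give cell-cycle phase distribution, including a sub-G1 peak. Data are means (±SD) of two experiments.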

A549 [8] = assay: Cell cycle arrest in human A549 cells assessed as accumulation at G0/G1 phase at 50 nM after 24 hrs by propidium iodide staining based flow cytometry (reference value: 73 +/- 3%); format: functional; procedure, shortened: as §2
A549 [9] = assay: Cell cycle arrest in human A549 cells assessed as accumulation at S phase at 50 nM after 24 hrs by propidium iodide staining based flow cytometry (reference value: 15 +/- 6%); format: functional; procedure, shortened: as §2
A549 [10] = assay: Cell cycle arrest in human A549 cells assessed as accumulation at G2/M phase at 50 nM after 24 hrs by propidium iodide staining based flow cytometry (reference value: 11 +/- 4%); format: functional; procedure, shortened: as §2
A549 [11] = assay: Cell cycle arrest in human A549 cells assessed as accumulation at sub-G0 phase at 15 nM after 24 hrs by propidium iodide staining based flow cytometry (reference value: 2 +/- 1%); format: functional; procedure, shortened: as §2
A549 [12] = assay: Cell cycle arrest in human A549 cells assessed as accumulation at G0/G1 phase at 15 nM after 24 hrs by propidium iodide staining based flow cytometry (reference value: 73 +/- 3%); format: functional; procedure, shortened: as §2
A549 [13] = assay: Cell cycle arrest in human A549 cells assessed as accumulation at S phase at 15 nM after 24 hrs by propidium iodide staining based flow cytometry (reference value: 15 +/- 6%); format: functional; procedure, shortened: as §2
A549 [14] = assay: Cell cycle arrest in human A549 cells assessed as accumulation at G2/M phase at 15 nM after 24 hrs by propidium iodide staining based flow cytometry (reference value: 11 +/- 4%); format: functional; procedure, shortened: as §2
A549 [15] = assay: Cell cycle arrest in human A549 cells assessed as accumulation at G2/M phase at antiproliferative IC50 after 24 hrs by propidium iodide staining based flow cytometry; format: functional
Procedure, shortened: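 A549 cells kept in DMEM (1 g/L glucose, 2 mM glutamine, antibiotics, amphotericin B, 10% FBS), treated 24 h with compound from 10 mM DMSO stock; fixed, RNase-treated, stained with propidium iodide, DNA content read by flow cytometry for phase distribution. Average (±SD) of two experiments.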

HT-29 [16] = assay: Downregulation of c-Myc gene expression in human HT-29 cells assessed as c-Myc mRNA level at 3 nM after 48 hrs by RT-PCR method (reference value: 100%); format: functional
Procedure, shortened: (§3)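 HT-29 cells (1.5 x 10^5 per well, six-well plate) seeded 24 h, then exposed 48 h with DMSO control; total RNA extracted, target mRNA quantified by TaqMan RT-qPCR, normalized to β-actin, expressed as percentage of control. At least three measurements; one-sample t-tests.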

HT-29 [17] = assay: Downregulation of hTERT gene expression in human HT-29 cells assessed as hTERT mRNA level at 3 nM after 48 hrs by RT-PCR method (reference value: 100%); format: functional; procedure, shortened: as §3
HT-29 [18] = assay: Downregulation of VEGF gene expression in human HT-29 cells assessed as VEGF mRNA level at 3 nM after 48 hrs by RT-PCR method (reference value: 100%); format: functional; procedure, shortened: as §3
HT-29 [19] = assay: Inhibition of VEGF protein secretion in human HT-29 cells assessed as VEGF protein level at 3 nM after 48 hrs by ELISA (reference value: 100%); format: functional; set-up: scale not given: the % may be the effect or the level left
Procedure, shortened: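 HT-29 cells (1.5 x 10^5 per well, six-well plate) seeded 24 h, then treated 48 h with DMSO control; secreted VEGF in culture supernatant measured by human VEGF ELISA kit, expressed as percentage of control. At least three measurements.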

A549 [20] = assay: Cell cycle arrest in human A549 cells assessed as accumulation at G2/M phase at 3 nM after 24 hrs by propidium iodide staining based flow cytometry; format: functional; procedure, shortened: as §2
HT-29 [21] = assay: Downregulation of c-Myc gene expression in human HT-29 cells assessed as c-Myc mRNA level at […] after 48 hrs by RT-PCR method (reference value: 100%); format: functional
HT-29 [22] = assay: Downregulation of hTERT gene expression in human HT-29 cells assessed as hTERT mRNA level at […] after 48 hrs by RT-PCR method (reference value: 100%); format: functional
HT-29 [23] = assay: Downregulation of VEGF gene expression in human HT-29 cells assessed as VEGF mRNA level at […] after 48 hrs by RT-PCR method (reference value: 100%); format: functional
HT-29 [24] = assay: Inhibition of VEGF protein secretion in human HT-29 cells assessed as VEGF protein level at […] after 48 hrs by ELISA (reference value: 100%); format: functional; set-up: scale not given: the % may be the effect or the level left

Structure (SMILES) | IC50 (HT-29 [1]) [nM] | IC50 (MCF7) [nM] | IC50 (A549 [2]) [nM] | IC50 (HEK293) [nM] | Activity (A549 [11]) [%] | Activity (A549 [12]) [%] | Activity (A549 [13]) [%] | Activity (A549 [14]) [%] | Activity (A549 [20]) | Activity (HT-29 [21]) [%] | Activity (HT-29 [22]) [%] | Activity (HT-29 [23]) [%] | Activity (HT-29 [24]) [%] | other results
COc1cc2c(c(OC)c1OC)-c1ccc(OC)c(=O)cc1[C@@H](NC(=O)CI)CC2 | 10 | 4.1 | 31 | 19 |  |  |  |  |  |  |  |  |  | Activity (HT-29 [3]): 42%; Activity (HT-29 [4]): 59%; Activity (HT-29 [5]): 42%; Activity (HT-29 [6]): 89%
COc1cc2c(c(OC)c1OC)-c1ccc(OC)c(=O)cc1[C@@H](NC(=O)c1ccccc1)CC2 | 8.1 | 5 | 10 | 13 |  |  |  |  |  |  |  |  |  | Activity (A549 [7]): 4%; Activity (A549 [8]): 29%; Activity (A549 [9]): 28%; Activity (A549 [10]): 40%
COc1cc2c(c(OC)c1OC)-c1ccc(OC)c(=O)cc1[C@@H](NC(=O)CC1CCCCC1)CC2 | 8.7 | 9 | 19.4 | 10.5 |  |  |  |  |  |  |  |  |  | 

These reach a lower IC50 (HT-29 [1]). Values come first.

IC50 (HT-29 [1]) [nM] | IC50 (MCF7) [nM] | IC50 (A549 [2]) [nM] | Structure (SMILES) | IC50 (HEK293) [nM] | Activity (A549 [11]) [%] | Activity (A549 [12]) [%] | Activity (A549 [13]) [%] | Activity (A549 [14]) [%] | Activity (A549 [20]) | Activity (HT-29 [21]) [%] | Activity (HT-29 [22]) [%] | Activity (HT-29 [23]) [%] | Activity (HT-29 [24]) [%] | other results
4.6 | 29 | 12.3 | COc1cc2c(c(OC)c1OC)-c1ccc(OC)c(=O)cc1[C@@H](NC(=O)CCl)CC2 | 4.56 | 2 | 22 | 20 | 55 |  |  |  |  |  | Activity (A549 [15]): Active; Activity (HT-29 [16]): 74%; Activity (HT-29 [17]): 66%; Activity (HT-29 [18]): 76%; Activity (HT-29 [19]): 100%
2.3 | 4.5 | 13 | COc1cc2c(c(OC)c1OC)-c1ccc(OC)c(=O)cc1[C@@H](NC(=O)c1ccccc1Cl)CC2 | 5.93 | 3 | 11 | 26 | 55 | Active | 38 | 54 | 32 | 54 | 
1.79 | 6.7 | 6.6 | COc1cc2c(c(OC)c1OC)-c1ccc(OC)c(=O)cc1[C@@H](NC(=O)c1ccc(Cl)cc1)CC2 | 10.1 | 2 | 27 | 14 | 48 | Active | 37 | 73 | 37 | 54 | 

From ChEMBL document CHEMBL4196091 (Eur J Med Chem, 2018)
